This is an account of results in ChEMBL document CHEMBL4261642, “Design, synthesis, and ex vivo evaluation of a selective inhibitor for retinaldehyde dehydrogenase enzymes” (Bioorg Med Chem, 2018).

For orientation: inhibition means the percentage by which the read-out fell short of the control. As a reminder, the kinact/KI is the second-order rate constant of inactivation. Broadly, the pKi is −log10 of the Ki, conventionally taken in molar units. One may read the pIC50 as the IC50 on a negative log10 scale, so that one unit is a factor of ten.

pIC50, pKi: −log10 of the molar value. The source made the active and inactive calls. The calls are words filed in the database; no cut-off is given here.

Experiment [1] concerns the target T1, Retinal dehydrogenase 2 (Gallus gallus) (UniProt O93344).
T1 sequence (whole entry): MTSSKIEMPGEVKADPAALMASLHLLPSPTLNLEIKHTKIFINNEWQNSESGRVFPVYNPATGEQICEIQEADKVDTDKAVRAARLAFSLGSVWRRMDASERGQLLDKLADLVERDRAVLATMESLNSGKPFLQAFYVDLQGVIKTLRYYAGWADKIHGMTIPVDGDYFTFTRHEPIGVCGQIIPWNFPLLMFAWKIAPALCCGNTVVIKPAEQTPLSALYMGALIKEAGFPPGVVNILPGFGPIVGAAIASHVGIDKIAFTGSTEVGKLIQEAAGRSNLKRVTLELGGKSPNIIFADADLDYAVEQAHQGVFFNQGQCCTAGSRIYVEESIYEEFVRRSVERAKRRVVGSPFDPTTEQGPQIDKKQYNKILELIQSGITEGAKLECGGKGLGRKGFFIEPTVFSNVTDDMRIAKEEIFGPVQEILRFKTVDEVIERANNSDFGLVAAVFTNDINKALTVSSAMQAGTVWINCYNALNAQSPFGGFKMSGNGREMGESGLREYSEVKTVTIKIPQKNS
Nature of the experiment: Inhibition of N-terminal His6-tagged recombinant chick RALDH2 expressed in Escherichia coli BL21(DE3) cells at 250 nM using RAL as substrate assessed as remaining activity incubated up to 80 mins in presence of all-trans-retinaldehyde folowed by substrate addition and measured after 30 mins in presence of NAD+ by fluorescence assay. Summed up:
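Chick RALDH2 (91 nM) pre-incubated with 250 nM inhibitor for 0–80 min at 37°C, alone or with 250 μM retinaldehyde or 250 μM NAD+. Reaction then started with the missing substrate and/or cofactor (250 μM retinaldehyde, 4 mM NAD), 30 min at 37°C. Fluorimetric NADH; % activity remaining. Triplicates.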

Experiment [2] deals with T1, Retinal dehydrogenase 2 (Gallus gallus). Nature of the experiment: Inhibition of chick RALDH2 expressed in doxycycline-inducible HEK293 cells assessed as inhibition of ATRA synthesis at 1 uM after 24 hrs in presence of […]. In kind it is cell-based.
Experiment [3] concerns the target T2, Retinal dehydrogenase 2 (Homo sapiens) (UniProt O94788).
T2 sequence (whole entry): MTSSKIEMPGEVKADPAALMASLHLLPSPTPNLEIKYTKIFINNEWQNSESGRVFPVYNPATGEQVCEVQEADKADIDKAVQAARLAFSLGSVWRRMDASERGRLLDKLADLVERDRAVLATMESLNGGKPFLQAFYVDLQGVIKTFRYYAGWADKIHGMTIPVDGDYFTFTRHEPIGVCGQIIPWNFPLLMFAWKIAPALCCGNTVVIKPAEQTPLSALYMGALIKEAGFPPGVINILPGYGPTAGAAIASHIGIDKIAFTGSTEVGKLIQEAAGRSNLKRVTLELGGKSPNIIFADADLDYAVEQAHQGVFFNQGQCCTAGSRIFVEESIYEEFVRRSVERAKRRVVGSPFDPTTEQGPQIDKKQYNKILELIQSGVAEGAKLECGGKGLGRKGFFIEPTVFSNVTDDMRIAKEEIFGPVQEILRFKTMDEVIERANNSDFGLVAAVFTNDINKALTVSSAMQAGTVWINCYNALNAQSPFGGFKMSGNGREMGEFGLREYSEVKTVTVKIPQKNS
The experiment can be described thus: Inhibition of RALDH2 (unknown origin) […] assessed as time dependence ratio (kinact/KI).

In the next experiment the target is T3, Retinal dehydrogenase 2 (Gallus gallus, UniProt O93344).
T3 sequence (O93344 whole entry): T1 sequence (whole entry)
The experiment can be described thus: Inhibition of N-terminal His6-tagged recombinant chick RALDH2 expressed in Escherichia coli BL21(DE3) cells up to 500 nM using RAL as substrate preincubated up to 40 mins followed by substrate addition and measured after 30 mins in presence of NADH by fluorescence assay. Summed up:
(§1)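 Chick RALDH2 pre-incubated 10, 20 and 40 min with 0–500 nM inhibitor, then assayed with retinaldehyde/NAD+ by fluorimetric NADH. kobs taken from linear regression of log % activity remaining versus pre-incubation time. KI and kinact obtained by nonlinear regression of kobs versus inhibitor concentration.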

Experiment [4] addresses T1, Retinal dehydrogenase 2 (Gallus gallus). The experiment can be described thus: Inhibition of RALDH2 in living intact choroid isolated from normal chick eyes assessed as inhibition of ATRA synthesis after 24 hrs in presence of retinaldehyde and NAD+.
The target is the same in experiment [5]. Nature of the experiment: Inhibition of N-terminal His6-tagged recombinant chick RALDH2 expressed in Escherichia coli BL21(DE3) cells up to 500 nM using RAL as substrate assessed as Kinact/Ki ratio preincubated up to 40 mins followed by substrate addition and measured after 30 mins in presence of NADH by fluorescence assay. Put shortly: as §1
Experiment [6] deals with T4, Aldehyde dehydrogenase 1A1 (Gallus gallus) (UniProt P27463).
T4 sequence (whole entry): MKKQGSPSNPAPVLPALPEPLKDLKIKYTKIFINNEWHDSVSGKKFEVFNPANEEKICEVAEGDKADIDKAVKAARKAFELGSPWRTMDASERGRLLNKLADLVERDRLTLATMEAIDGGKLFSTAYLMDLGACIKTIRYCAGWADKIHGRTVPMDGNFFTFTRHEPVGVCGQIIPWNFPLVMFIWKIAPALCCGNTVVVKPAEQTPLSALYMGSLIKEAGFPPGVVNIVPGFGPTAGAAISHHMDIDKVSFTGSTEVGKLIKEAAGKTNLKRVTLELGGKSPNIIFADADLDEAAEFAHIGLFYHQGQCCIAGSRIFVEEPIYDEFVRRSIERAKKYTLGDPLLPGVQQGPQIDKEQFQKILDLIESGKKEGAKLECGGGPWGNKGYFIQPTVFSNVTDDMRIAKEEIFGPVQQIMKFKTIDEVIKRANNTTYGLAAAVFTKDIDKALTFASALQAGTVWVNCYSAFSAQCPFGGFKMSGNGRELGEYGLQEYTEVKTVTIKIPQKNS
Nature of the experiment: Irreversible inhibition of N-terminal His6-tagged recombinant chick RALDH1 expressed in Escherichia coli BL21(DE3) cells using RAL as substrate assessed as reduction in enzyme Vmzx preincubated for 20 mins followed by substrate addition and measured after 30 mins in presence of NADH by fluorescence assay.

Experiment [7] in a line: Inhibition of N-terminal His6-tagged recombinant chick RALDH3 expressed in Escherichia coli BL21(DE3) cells using RAL as substrate preincubated for 20 mins followed by substrate addition and measured after 30 mins in presence of NADH by fluorescence assay. Also on record: species or system Gallus gallus. Summed up: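 Purified His-tagged recombinant enzyme in dialysis buffer with 2 mM DTT. Amounts were chick RALDH1 2 μg (0.358 μM), chick RALDH2 0.5 μg (0.091 μM), chick RALDH3 2 μg (0.355 μM) and human RALDH2 1 μg (0.176 μM). Enzyme pre-incubated 20 min at 37°C with 0–10 μM inhibitor in DMSO. Reaction started with final 4 mM NAD+ in pyrophosphate pH 8.2 buffer plus 250 μM retinaldehyde, 30 min at 37°C. NADH read fluorimetrically (Ex/Em 540/590) against a standard curve. Triplicates, 3–5 experiments.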

For the compound `CC1=C(/C=C/C(C)=C/C=C/C(C)=C/C(=O)C(Cl)Cl)C(C)(C)CCC1`, the inhibition result in experiment [1] and in experiment [6] was “Active” throughout. Further, the inhibition in experiment [2] worked out at 92%. Further, in experiment [3], the kinact/KI is 1550 to 233000 M⁻¹ s⁻¹. In addition, the pKi at Retinal dehydrogenase 2 was 6.89. In addition, the inhibition result in experiment [4] was “inactive”. Besides, the Ratio in experiment [5] was 124000 M⁻¹ min⁻¹. Further, the pIC50 in experiment [7] is 6.79.
